Bioassay records deposited in PubChem by The Scripps Research Institute Molecular Screening Center.
HTRA1 inhibitor = inhibitors of human serine peptidase HTRA1 | hit rate 0.5% among 340,000 | Q92743 | inhibition, % at 5.96 µM | recombinant HTRA1, FP-rhodamine activity-based probe, fluorescence polarization; in the data active = inhibition above about 36%;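 note: 0% = enzyme with DMSO and 100% = wells lacking enzyme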
PAFAH1B2 inh = inhibitors of human PAFAH1B2 | P68402 | recombinant PAFAH1B2, FP-rhodamine activity probe, fluorescence polarization | inhibition, % at 3.39 µM | hit rate 1.2% among 340,000;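 active = inhibition above the mean of all tested compounds plus 3 SD, cut at about 24% in these data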;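 note: 0% = enzyme with DMSO and 100% = wells lacking PAFAH1B2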
Target sequence (P68402 whole entry, looked up): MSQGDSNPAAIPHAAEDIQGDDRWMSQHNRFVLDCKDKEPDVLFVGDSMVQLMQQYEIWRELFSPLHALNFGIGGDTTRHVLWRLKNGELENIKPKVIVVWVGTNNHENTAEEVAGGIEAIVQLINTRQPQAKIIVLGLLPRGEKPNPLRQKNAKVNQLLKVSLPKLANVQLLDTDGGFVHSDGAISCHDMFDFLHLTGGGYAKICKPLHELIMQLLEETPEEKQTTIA
ABHD4 inh = ABHD4 (mouse) inhibition, primary FP screen | Q8VD66 | purified mABHD4, FP-Rh probe fluorescence polarization | inhibition, % at 8.92 µM | hit rate 0.54% among 370,000 | AID 720543;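 active = inhibition exceeding the mean over every tested compound plus 3 SD, cut at about 30% in these data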;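 note: 0% = plate median of compound wells and 100% = S159A mutant with DMSO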
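Assay system: mouse ABHD4 enzyme, wild type / Also added: fluorescent activity-based probe FP-Rh / Doses: single nominal dose of 8.92 µM, 0.89% DMSO final / Timing: 45 min compound pre-incubation plus 60 min probe step, 25 °C / Signal: FP readout, ex 525 nm / em 598 nm / Control set: S159A mutant/DMSO as 100%, compound-well median as 0%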
pPAFAH FP inh = inhibitors of human plasma PAF acetylhydrolase (pPAFAH) | inhibition, % at 3.39 µM | hit rate 1.5% among 330,000 | recombinant pPAFAH, FP-rhodamine probe fluorescence polarization | Q13093 | AID 463082;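 active = inhibition above the mean inhibition across the screen plus 3 SD, cut at about 25% in these data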;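 note: inhibitors block binding of the rhodamine activity-based probe so polarization drops; 0% = enzyme with DMSO and 100% = wells lacking pPAFAH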
Target sequence (Q13093 whole entry, looked up): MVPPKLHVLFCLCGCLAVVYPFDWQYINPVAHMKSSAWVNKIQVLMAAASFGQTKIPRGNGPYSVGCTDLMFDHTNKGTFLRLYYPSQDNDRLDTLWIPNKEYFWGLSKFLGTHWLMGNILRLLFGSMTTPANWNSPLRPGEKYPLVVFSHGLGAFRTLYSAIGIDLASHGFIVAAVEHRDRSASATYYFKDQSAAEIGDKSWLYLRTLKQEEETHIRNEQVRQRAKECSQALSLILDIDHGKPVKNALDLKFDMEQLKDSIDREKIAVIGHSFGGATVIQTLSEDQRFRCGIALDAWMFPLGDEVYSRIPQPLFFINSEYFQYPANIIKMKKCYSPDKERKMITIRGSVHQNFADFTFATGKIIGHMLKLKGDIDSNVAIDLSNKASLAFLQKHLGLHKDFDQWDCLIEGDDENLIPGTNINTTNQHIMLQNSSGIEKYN
PAFAH1B3 FP inh = PAFAH1B3 (human) inhibition; Q15102; recombinant PAFAH1B3, FP-rhodamine probe, fluorescence polarization; inhibition, % at 3.39 µM; hit rate 0.28% among 340,000;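 active = inhibition above the screen-wide average of all tested compounds plus 3 SD, cut at about 25% in these data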;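 note: 0% = enzyme with DMSO only and 100% = wells lacking PAFAH1B3 protein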
PAFAH2 FP inh = PAFAH2 (human) inhibition; Q99487; recombinant PAFAH2, FP-rhodamine activity probe, fluorescence polarization; inhibition, % at 3.39 µM; hit rate 0.99% among 340,000;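 active = inhibition above the mean over all tested compounds plus 3 SD, cut at about 30% in these data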;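 note: inhibitors block probe labeling of enzyme so polarization drops; 0% = enzyme with DMSO and 100% = wells lacking PAFAH2 protein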
PAFAH2 FP conf = PAFAH2 (human) inhibition, confirmed; shares compounds with PAFAH2 FP inh; hit rate 65% among 2,300; AID 493030; recombinant PAFAH2, FP-rhodamine activity probe, fluorescence polarization; inhibition, % at 3.39 µM;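 active = mean inhibition over three repeats above a set limit taken from the earlier primary screen, cut at about 30% in these data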;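 note: inhibitor blocks binding of rhodamine activity probe so polarization falls; 0% = enzyme with DMSO and 100% = wells lacking PAFAH2 protein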
* hit, by the source's call; . = no result shown. Compounds with a hit are over-represented: about 2.8% of the library has one in this group of screens.

SMILES	HTRA1 inhibitor	PAFAH1B2 inh	ABHD4 inh	pPAFAH FP inh	PAFAH1B3 FP inh	PAFAH2 FP inh	PAFAH2 FP conf
Cn1c(CNc2ccccc2F)nc2ccccc21	.	.	-1	.	.	.	.
COc1ccc(-n2ncc(S(=O)(=O)c3ccccc3)c2-c2ccc(Cl)cc2)cc1	-29	3	-16	1	2	0	.
COc1ccccc1/C=N\NC(=O)c1cccc(S(=O)(=O)N(C)C)c1	.	.	-3	.	.	.	.
COC(=O)CCCC1=CC2=CC(=O)C(C)(OC(=O)c3cccs3)C(=O)C2=CN1CCc1ccccn1 (stereo unspecified)	0	-2	10	3	8	0	.
COc1cc(CCC(=O)OCC(=O)NC2CCCC(C)C2C)cc(OC)c1OC (stereo unspecified)	5	-1	3	7	6	4	.
O=C(O)CCCN1C(=O)/C(=C/c2ccc(-c3nc4ccccc4s3)o2)SC1=S	3	15	20	19	6	50*	51*
Cc1cc(-c2n[nH]c(=S)n2N=Cc2ccc(OCc3ccccc3)cc2)n[nH]1	.	.	5	.	.	.	.
O=C1c2cccc(O)c2C(=O)c2c(O)cccc21	.	.	.	14	.	.	.
O=C(COC(=O)c1ccccc1O)Nc1ncc(Cl)cc1Cl	17	6	19	13	0	33*	20
O=C1/C(=C\c2ccccn2)SC(=S)N1Nc1ncc(C(F)(F)F)cc1Cl	-3	10	.	-5	12	34*	26
CC(=O)N1CCCN(S(=O)(=O)c2ccc3c(c2)n(C)c(=O)c(=O)n3C)CC1	.	.	7	.	.	.	.
O=C(CSc1nnc(CNC(=O)c2ccccc2F)o1)NCCc1ccccc1	-3	4	2	-4	6	54*	2
CCOc1ccc(C(=O)OCC(=O)NCc2ccco2)cc1OCC	-2	8	0	10	4	74*	46*
CN(Cc1ccco1)C(=O)c1cc2c(s1)-c1ccc(Cl)cc1S(=O)(=O)C2	5	-1	8	2	3	51*	-10
Cc1ccc(S(=O)(=O)N2CCOCC2)cc1NC(=O)COC(=O)c1ccc(Cl)nc1	-7	3	-5	5	6	7	.
CC(=O)N1CCCN(C(=O)C2CCN(c3ncnc4c3sc3cccc(F)c34)CC2)CC1	.	.	4	.	.	.	.
O=c1oc(-c2ccc(F)cc2)nc2ccsc12	-13	-2	6	-1	7	48*	34*
COc1ccc(C2CC(c3ccccc3)=NN2C(=O)COC(=O)c2cc(S(=O)(=O)N3CCOCC3)ccc2F)cc1 (stereo unspecified)	-11	6	1	2	-5	48*	51*
CC(NC(=O)COC(=O)c1ccc2c(c1)OCCO2)c1ccccc1 (stereo unspecified)	5	4	3	12	4	63*	61*
O=C(COC(=O)/C=C/c1cccc(F)c1)NC1CC1	-5	0	-3	-1	3	34*	18
COc1cc(NC(=O)COC(=O)C2CC2)c(C)cc1[N+](=O)[O-]	2	-2	-1	-1	5	46*	28
O=C(CSc1nc2ccccc2s1)N1CCCCC1	9	2	6	4	7	2	.
COC(=O)C12C=C3CC(c4ccc(C)s4)=C3C(=O)N1Cc1[nH]c3ccccc3c1C2 (stereo unspecified)	.	.	-1	.	.	.	.
COC(=O)C1=C(C)N(Cc2cccc(C(F)(F)F)c2)C(=NCc2ccccc2C(F)(F)F)NC1c1cccc(C(F)(F)F)c1 (stereo unspecified)	.	.	11	.	.	.	.
COc1ccccc1/C=C/C(=O)OCC(=O)Nc1ccc2c(c1)OCO2	0	0	6	16	7	79*	85*
SMILES	HTRA1 inhibitor	PAFAH1B2 inh	ABHD4 inh	pPAFAH FP inh	PAFAH1B3 FP inh	PAFAH2 FP inh	PAFAH2 FP conf
CC(C)NC(=O)[C@]1(C#N)CC(=O)N(C)[C@@H]1c1ccccc1	.	.	5	.	.	.	.
CCCCCCC(=O)Nc1c(O)c2ccccc2[nH]c1=O	2	10	3	2	11	42*	22
NC(=O)COc1c(-c2ccc(Br)o2)oc2ccccc2c1=O	9	-2	.	2	1	31*	4
O=C(COc1ccc(F)c(Cl)c1)N[C@H]1CCCN(CC2CC2)C1	.	.	1	.	.	.	.
Cc1ccc(NC(=O)COC(=O)Cc2csc(-c3ccc(Cl)cc3)n2)cc1C	-6	8	3	11	-2	7	.
O=c1oc(-c2ccccc2)nc2sc3c(c12)CCC3	-21	-3	7	10	8	72*	74*
CCOc1ccc(-n2c(SCC(=O)Nc3cccc4ccccc34)nnc2-c2ccco2)cc1	.	.	-12	.	.	.	.
O=S(=O)(c1cccs1)N1CCC(c2cn3ccccc3n2)CC1	.	.	2	.	.	.	.
CCCCCC(=O)N/N=C/c1ccc([N+](=O)[O-])o1	8	4	7	2	7	4	.
Cc1ccc(NC(=O)COC(=O)/C=C/c2cccc(Cl)c2)cc1S(=O)(=O)N1CCOCC1	-37	5	-34	-1	-9	60*	50*
Cc1ccc(S(=O)(=O)N2CCOCC2)cc1NC(=O)COC(=O)c1ccc(Cl)s1	-13	6	0	3	6	44*	32*
O=C(CCc1ccccc1)N[C@H]1[C@H](OCc2ccccc2)CCC[C@@]12C(=O)N(Cc1ccccc1)c1ccccc12	.	.	1	.	.	.	.
CCNc1ccc(C(=O)OCC(=O)NC(C)c2ccccc2)cc1[N+](=O)[O-] (stereo unspecified)	0	9	-1	5	9	83*	73*
Cc1cccc(C(=O)OCC(=O)NCc2cccs2)c1	-6	-4	2	6	3	41*	29
COc1ccc(/C=C/C(=O)OCC(=O)Nc2ccc(C)cc2)cc1S(=O)(=O)N1CCOCC1	-4	0	-7	1	-4	71*	73*
CCc1cc(=O)[nH]c(SCc2cccc3ccccc23)n1	-17	7	.	3	5	61*	51*
O=C(COC(=O)c1cccs1)NCCCc1ccccc1	1	4	0	5	1	47*	28
COc1cccc(/C=C/C(=O)OCC(=O)NCc2ccco2)c1OC	3	0	4	10	7	66*	53*
CCCc1cc(=O)oc2cc(C)cc(O)c12	-10	7	-12	6	11	1	.
CCS(=O)(=O)c1ccc(O)c(NC(=O)CC2(CC(=O)O)CCCC2)c1	10	-1	2	3	2	37*	27
O=C(COC(=O)/C=C/c1cccs1)NC(=O)Cc1ccccc1	-9	2	-2	5	10	6	.
